Consider 34 compounds from ChEMBL document CHEMBL1122683, “Histamine H2 receptor antagonists. 1. Synthesis of N-cyano and N-carbamoyl amidine derivatives and their biological activities” (1984).

For one assay, the species on record is Cavia porcellus. Put plainly: Dose representing 50% inhibition of positive chronotropic response to histamine in guinea pig atrium (5 x 10e -6M). Conditions: Cardiac atrium, read-out: ED50 (the source's name). The class given is functional. Summed up:
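Isolated right atria from guinea pig, three to four preparations per compound. Test agent added 10 min ahead of histamine (5 × 10⁻⁶ M). Read-out is inhibition of the histamine-induced rise in atrial rate. Percent inhibition plotted against log concentration, and the 50%-inhibiting dose read from that curve; means ± SE.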

The subject of another assay is Canis familiaris. Put plainly: Reduction in acid response to histamine(160 ug/kg/h i.v.) in anesthetized dogs with acute gastric fistula. Conditions: Canis lupus familiaris, Stomach, iv. The class given is functional. A digest of the protocol:
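Mongrel dogs of 8–10 kg, fasted 24 h and anesthetized with pentobarbital 30 mg/kg i.v. Pylorus and esophagus ligated, with a stainless steel cannula in the stomach. Histamine infused at 160 μg/(kg h), drugs given i.v., gastric juice collected every 15 min. Inhibition taken from predrug minus minimum acid output (within 45 min). ED50 from a semilog dose-response plot.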

In general, ED50 refers to the dose that gives a 50% effect, or the effect in half of the subjects. Read a high ED50 as a need for a large dose. Consider `N#CNC(=N)CCSCc1csc(NC(=N)N)n1`, for which the EC50 in the assay listed under Cavia porcellus amounted to 0.18 µM. Further, the 50% effect level with Canis familiaris (ED50) was put at a dose of 0.018 mg/kg.

In the case of `N=C(CCSCc1[nH]cnc1C(F)(F)F)NC(N)=O`, the EC50 in the assay listed under Cavia porcellus was above 100 µM.

Take `CN(C)Cc1ccc(CSCCC(=N)NC#N)o1`: in the assay listed under Cavia porcellus, the EC50 was 2.1 µM. This compound registered a median effective dose (ED50) with Canis familiaris of 0.28 mg/kg.

For the compound `C/N=C(/CCSCc1ccc(CN(C)C)o1)NC#N`, in the assay listed under Cavia porcellus, the EC50 was found to be 170 µM. The 50% effective dose (ED50) with Canis familiaris was above 10 mg/kg.

For `C/N=C(/NC)Nc1nc(CSCCC(=N)NC#N)cs1`, in the assay listed under Cavia porcellus, the EC50 was above 100 µM.

For `C/N=C(/N)Nc1nc(CSCCC(=N)NC(N)=O)cs1.Cl.Cl`, in the assay filed under Cavia porcellus, the EC50 was determined as 0.32 µM. Further, the median effective dose (ED50) in the assay on Canis familiaris was found to be 0.046 mg/kg.

With `N#CNC(=N)CCSCc1noc(NC(=N)N)n1`, in the assay filed under Cavia porcellus, the EC50 is above 100 µM.

On to `NC(=O)CCSCc1csc(N=C(N)N)n1`, for which the EC50 in the assay listed under Cavia porcellus turned out to be 1 µM.

Consider `CCc1[nH]cnc1CSCCC(=N)NC(N)=O.Cl.Cl`, for which the EC50 in the assay listed under Cavia porcellus came to 2 µM. This compound displayed an ED50 in the assay on Canis familiaris of 0.33 mg/kg.

On to `Cc1[nH]cnc1CSCCC(=N)NC#N`, for which the EC50 in the assay filed under Cavia porcellus was above 100 µM.

For `C#CC/N=C(/CCSCc1nc[nH]c1C)NC#N`, the EC50 in the assay listed under Cavia porcellus is above 100 µM.

As for `Cc1[nH]cnc1CSCCC(=N)NC(N)=O.Cl.Cl`, the EC50 in the assay listed under Cavia porcellus turned out to be 0.9 µM. The 50% effective dose (ED50) with Canis familiaris amounted to 0.22 mg/kg.

For `CN(C)Nc1nc(CSCCC(=N)NC#N)cs1`, the EC50 in the assay filed under Cavia porcellus is above 100 µM.

Regarding `CC(=N)Nc1nc(CSCCC(=N)NC(N)=O)cs1`, the EC50 in the assay listed under Cavia porcellus came to 2.5 µM.

In the case of `C/N=C(/CCSCc1[nH]cnc1C)NC#N`, the EC50 in the assay filed under Cavia porcellus is above 100 µM.

On to `CN(C)Cc1cccc(OCCCC(=N)NC#N)c1`, for which the EC50 in the assay filed under Cavia porcellus worked out at 20 µM. Besides, it took a dose of 9 mg/kg to reach the 50% effect level with Canis familiaris (ED50).

Take `Cl.Cl.N=C(CCSCc1c[nH]cn1)NC(N)=O`: the EC50 in the assay filed under Cavia porcellus is 5.3 µM. It took a dose of 1.3 mg/kg to reach the 50% effect level with Canis familiaris (ED50).

Turning to `N#CNC(=N)CCCCc1csc(NC(=N)N)n1`, in the assay listed under Cavia porcellus, the EC50 was 0.12 µM. The compound further returned an ED50 in the assay with Canis familiaris of 0.022 mg/kg.

On to `C/N=C(/CCSCc1csc(N=C(N)N)n1)NC#N`, for which the EC50 in the assay filed under Cavia porcellus was 0.98 µM. The compound also gave an ED50 with Canis familiaris of 0.39 mg/kg.

In the case of `N#CNC(=N)CCSCc1nc[nH]n1`, the EC50 in the assay listed under Cavia porcellus was above 100 µM.

In the case of `Cl.Cl.N=C(CCSCc1ccccn1)NC(N)=O`, the EC50 in the assay filed under Cavia porcellus came out at 12 µM. This compound returned a median effective dose (ED50) with Canis familiaris of 2.5 mg/kg.

For `N#C/N=C(\N)CCSCc1csc(N)n1`, the EC50 in the assay listed under Cavia porcellus is above 100 µM.

Consider `C/N=C(/N)Nc1nc(CSCCC(=N)NC#N)cs1`, for which, in the assay listed under Cavia porcellus, the EC50 was 1.2 µM.

Take `N#CNC(=N)CCCOc1cccc(CN2CCCC2)c1`: the EC50 in the assay filed under Cavia porcellus was 13 µM. Moreover, the 50% effect level with Canis familiaris (ED50) was put at a dose of 3.5 mg/kg.

Regarding `CN/C(=N\CCSCc1nc[nH]c1C)NC#N` [CIMETIDINE], in the assay listed under Cavia porcellus, the EC50 is 2.7 µM. Further, the ED50 in the assay on Canis familiaris amounted to 0.33 mg/kg.

Consider `CC(=N)Nc1nc(CSCCC(=N)NC#N)cs1`, for which the EC50 in the assay listed under Cavia porcellus turned out to be 9.1 µM.

With `Cl.Cl.N=C(CCSCc1nc[nH]n1)NC(N)=O`, the EC50 in the assay filed under Cavia porcellus stood at 41 µM. In addition, the 50% effect level with Canis familiaris (ED50) was put at a dose of 6.9 mg/kg.

For `CN(C)Cc1ccc(CSCCC(=N)NC#N)s1`, the EC50 in the assay filed under Cavia porcellus came to 13 µM. In addition, in the assay with Canis familiaris, the ED50 turned out to be 4.4 mg/kg.

Consider `N#CNC(=N)CCSCc1ccc(CN2CCOCC2)o1`, for which the EC50 in the assay filed under Cavia porcellus is above 100 µM.

`N#CNC(=N)CCSCc1ccccn1`: in the assay listed under Cavia porcellus, the EC50 was above 100 µM.

On to `N=C(N)Nc1nc(CSCCC(=N)NC(N)=O)no1`, for which, in the assay listed under Cavia porcellus, the EC50 turned out to be 26 µM.

As to `N#CNC(=N)CCCOc1cccc(CN2CCCCC2)c1`, in the assay filed under Cavia porcellus, the EC50 was found to be 4.7 µM. For the same compound, the 50% effective dose (ED50) in the assay on Canis familiaris turned out to be 2.3 mg/kg.

Consider `N#CNC(=N)CCSCc1ccc(CN2CCCCC2)o1`, for which the EC50 in the assay filed under Cavia porcellus is 35 µM.

Regarding `Cl.Cl.N=C(N)Nc1nc(CSCCC(=N)NC(N)=O)cs1`, the EC50 in the assay listed under Cavia porcellus amounted to 0.074 µM. Also, it took a dose of 0.0064 mg/kg to reach the 50% effect level with Canis familiaris (ED50).
